Calls of active or inactive are those of the source. No cut-off for these calls is given here.
How the values were obtained:
[1] = Toxicity in wild-type Drosophila assessed as lethal dose administered orally via food to female and male flies and measured in F1 generation flies after 15 days; assay type: organism-based; conditions: both, in vivo, route po, time 15 day, read-out: LD50
Outline: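 Wild-type Oregon R+ flies (10 virgin females and males) were crossed on standard food containing 1, 10, 50, 100 or 200 μM compound and kept at 24 ± 1 °C. The F1 generation was followed for 15 days, scoring percent adult eclosion against an untreated control. LD50 was derived from the eclosion data, with Dunnett's test.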

[2] = test system: Drosophila; assay: Toxicity in wild-type Drosophila assessed as eclosion rate at 100 uM, po via food to female and male flies and measured in F1 generation flies after 15 days; assay type: organism-based; conditions: in vivo, 360 h, time 15 day
Outline: (§1)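 Ten virgin female and male Oregon R+ flies crossed on food containing compound (1, 10, 50, 100 or 200 μM), held at 24 ± 1 °C; F1 generation followed 15 days; percent eclosion versus untreated controls; Dunnett's multiple comparisons.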

[3] = test system: Drosophila; assay: Anti-cancer activity in Drosophila harboring UAS-Ras V12 mutant assessed as rescue of third instar larval lethality at 10 to 50 uM, po; assay type: functional, organism-based; conditions: dose 10-50 µM
Outline: (§2)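 UAS-RasV12 glial glioblastoma model (repo-GAL4/UAS-RasV12) in Drosophila, with Oregon R+ wild-type flies as control. Flies reared at 24 ± 1 °C on standard corn food containing compound at 10 or 50 μM. Percent of animals at each developmental stage (third instar larva, pupa) scored. Significance by Tukey's multiple comparisons test.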

[4] = test system: Drosophila; assay: Anti-cancer activity in Drosophila harboring UAS-Ras V12 mutant assessed as increase in early pupal developmental differentiation at 10 to 50 uM, po; assay type: functional, organism-based; conditions: dose 10-50 µM; outline: as §2
[5] = test system: Drosophila; assay: Anti-cancer activity in Drosophila harboring UAS-Ras V12 mutant assessed as improvement in larval development to pupal transition at 10 to 50 uM, po; assay type: functional, organism-based; conditions: dose 10-50 µM; outline: as §2
[6] = test system: Drosophila; assay: Anti-cancer activity in Drosophila harboring UAS-Ras V12 mutant assessed as improvement in pupal development at 10 uM, po; assay type: functional, organism-based; outline: as §2
[7] = test system: Drosophila; assay: Anti-cancer activity in Drosophila harboring UAS-Ras V12 mutant assessed as improvement in third instar larval survivability at 10 to 50 uM, po; assay type: functional, organism-based; conditions: dose 10-50 µM; outline: as §2
[8] = test system: Drosophila; assay: Anti-cancer activity in Drosophila harboring UAS-Ras V12 mutant assessed as improvement in early pupal survivability at 10 to 50 uM, po; assay type: functional, organism-based; conditions: dose 10-50 µM; outline: as §2
[9] = test system: Drosophila; assay: Toxicity in wild-type Drosophila assessed as eclosion rate at 10 uM, po via food to female and male flies and measured in F1 generation flies after 15 days; assay type: organism-based; conditions: in vivo, 360 h, time 15 day; outline: as §1
[10] = test system: Drosophila; assay: Toxicity in wild-type Drosophila assessed as reduction in eclosion rate at 200 uM, po via food to female and male flies and measured in F1 generation flies after 15 days; assay type: organism-based; design: scale not given: the % may be the effect or the level left; conditions: in vivo, 360 h, time 15 day; outline: as §1
[11] = Cmax in male Wistar rat at 10 mg/kg, po measured up to 24 hrs by HPLC analysis; assay type: ADME, organism-based; conditions: in vivo
Outline: (§3)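 Overnight-fasted male Wistar rats, 200–250 g, single 10 mg kg−1 p.o. in 0.3% sodium CMC; blood at 0, 0.5, 1, 2, 4, 8, 16, 24 h into heparin tubes; plasma MeOH-extracted, HPLC (MeOH:H2O 85:15, 254 nm) against calibration curve; extravascular non-compartmental analysis; mean ± SD (n = 3).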

[12] = Tmax in male Wistar rat at 10 mg/kg, po measured up to 24 hrs by HPLC analysis; assay type: ADME, organism-based; conditions: in vivo; outline: as §3
[13] = Half life in male Wistar rat at 10 mg/kg, po measured up to 24 hrs by HPLC analysis; assay type: ADME, organism-based; conditions: in vivo; outline: as §3
[14] = test system: A549; assay: Cytotoxicity against human A549 cells assessed as growth inhibition incubated for 48 hrs by SRB assay; conditions: A549, 48 h

Q: With `Clc1ccc(-c2nnc(CN3CCN(C(c4ccccc4)c4ccc(Cl)cc4)CC3)o2)cc1` (centres undefined) as the molecule, how does the LC50 at 360 h [1] read?
A: 100 µM

Q: What about the Activity [2] of the same molecule?
A: < 50%

Q: What about the Activity [3] of the same molecule?
A: Active

Q: What about the Activity [4] of the same molecule?
A: Active

Q: And the Activity [5]?
A: Active

Q: And the Activity [6]?
A: Active

Q: What about the Activity [7] of the same molecule?
A: Active

Q: And the Activity [8]?
A: Active

Q: What about the Activity [9] of the same molecule?
A: ~ 84%

Q: What about the Activity [10] of the same molecule?
A: 24%

Q: And the Cmax [11]?
A: 10300 ng/mL

Q: And the Tmax [12]?
A: 3 h

Q: And the half-life [13]?
A: 2.11 h

Q: What about the GI50 [14] of the same molecule?
A: 0.731 µM

— ChEMBL document CHEMBL6134766, “Design, synthesis, and evaluation of benzhydrylpiperazine-based novel dual COX-2/5-LOX inhibitors with anti-inflammatory and anti-cancer activity” (RSC Med Chem, 2025)
